Measurements taken from ChEMBL document CHEMBL3352122, “Design, synthesis and evaluation of 2-aminothiazole derivatives as sphingosine kinase inhibitors” (Bioorg Med Chem, 2014).
The source made the active and inactive calls. The calls are words filed in the database; no cut-off is given here.

Legend:
[1] = Cytotoxicity against human U937 cells at 30 uM after 24 hrs by LDH release assay; assay type: cell-based; details: u-937, 24 h
Procedure, shortened: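 U937 cells seeded at 1.5 × 10⁴ cells/well, then exposed 24 h to increasing compound concentrations or DMSO vehicle. After centrifugation (250 × g, 4 min), LDH in the supernatant was measured as loss of membrane integrity. Detergent-induced maximum release was set to 100%. Three experiments, mean ± SE.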

Sphingosine kinase 2 = biological target: T1, Sphingosine kinase 2 (Homo sapiens, UniProt Q9NRA0); experiment: Inhibition of human recombinant Sphk2 after 60 mins by ADP2 fluorescence intensity assay
T1 sequence (Q9NRA0 whole entry): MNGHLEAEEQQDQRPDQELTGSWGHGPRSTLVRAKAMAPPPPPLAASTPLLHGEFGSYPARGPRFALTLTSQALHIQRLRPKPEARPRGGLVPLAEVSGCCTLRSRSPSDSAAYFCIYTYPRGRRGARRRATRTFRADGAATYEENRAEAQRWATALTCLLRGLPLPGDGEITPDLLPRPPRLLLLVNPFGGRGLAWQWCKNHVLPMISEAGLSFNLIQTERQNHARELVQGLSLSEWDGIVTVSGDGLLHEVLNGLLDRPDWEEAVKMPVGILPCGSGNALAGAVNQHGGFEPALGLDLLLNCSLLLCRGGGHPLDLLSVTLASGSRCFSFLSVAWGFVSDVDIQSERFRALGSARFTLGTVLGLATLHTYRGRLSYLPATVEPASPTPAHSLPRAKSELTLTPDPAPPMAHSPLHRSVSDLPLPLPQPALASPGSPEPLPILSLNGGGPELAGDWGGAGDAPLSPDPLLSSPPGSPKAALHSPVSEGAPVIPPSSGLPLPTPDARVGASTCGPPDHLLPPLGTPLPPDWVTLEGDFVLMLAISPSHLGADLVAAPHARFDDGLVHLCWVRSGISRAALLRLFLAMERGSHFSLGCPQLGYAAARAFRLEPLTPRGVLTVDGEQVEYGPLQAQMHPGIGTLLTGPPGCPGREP
Procedure, shortened: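 Recombinant human SphK2 pre-incubated 15 min at RT with inhibitor at eight increasing concentrations, then reacted with D-erythro-sphingosine and ATP for 60 min at RT, keeping substrate conversion at 10–15% within the linear range. […] IC50 was derived from the concentration–inhibition data.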

[2] = biological target: T2, Sphingosine kinase 2 (Homo sapiens) (UniProt Q9NRA0); experiment: Inhibition of human recombinant Sphk2 at 10 uM after 60 mins by ADP2 fluorescence intensity assay
T2 sequence (whole entry): T1 sequence (Q9NRA0 whole entry)
Procedure, shortened: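 Human recombinant SphK2 (stock 0.5 mg/mL in Tris-HCl pH 8.0/imidazole/DTT/glycerol) pre-incubated 15 min at RT with compound at 10 µM or DMSO. Reaction with D-erythro-sphingosine and ATP ran 60 min at RT at 10–15% substrate conversion. ADP was read by Transcreener ADP² FI competitive fluorescence against an ATP/ADP standard curve. % inhibition vs DMSO given as mean ± SEM of five independent experiments, one-sample t-test.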

Structure (SMILES) | inhibition [2] | also measured
Cc1csc(Nc2nc(-c3nccs3)cs2)n1 | 50% | Activity [1]: 0.69%; IC50 (Sphingosine kinase 2): 6.5 µM
COc1cc(Nc2nc(C34CC5CC(CC(C5)C3)C4)c(C)s2)cc(OC)c1OC | 21.5% | 
COc1ccccc1Nc1nc(C23CC4CC(CC(C4)C2)C3)c(C)s1 | 41.6% | 
COc1cc(/C=C/C(=O)Nc2nccs2)cc(OC)c1OC | 26.6% | 
Oc1ccc(Nc2nc(-c3nccs3)cs2)cc1 | inactive | 
CSc1ccc(Nc2nc(C34CC5CC(CC(C5)C3)C4)c(C)s2)cc1 | inactive | 
c1cc2c(cc1Nc1nc(C34CC5CC(CC(C5)C3)C4)cs1)OCO2 | 41.3% | 
CC(C)c1ccc(Nc2nc(C34CC5CC(CC(C5)C3)C4)cs2)cc1 | inactive | 
COc1ccc(Nc2nc(-c3ccc(Cl)cc3)c(C)s2)cc1 | inactive | 
CSc1ccc(Nc2nc(-c3ccc(Cl)cc3)c(C)s2)cc1 | inactive | 
Oc1ccc(Nc2nc(-c3ccc(Br)cc3)cs2)cc1 | 10.3% | 
COc1ccc(Nc2nc(C34CC5CC(CC(C5)C3)C4)cs2)cc1OC | inactive | 
c1cc2c(cc1Nc1nc(C34CC5CC(CC(C5)C3)C4)cs1)OCCO2 | 31.7% | 
CSc1ccc(Nc2nc(C34CC5CC(CC(C5)C3)C4)cs2)cc1 | 18.6% | 
COc1ccc(Nc2nc(C34CC5CC(CC(C5)C3)C4)cs2)cc1 | inactive | 
Cc1cc(CS(=O)(=O)c2ccccc2)cc(OCc2ccc(CN3CCC[C@@H]3CO)cc2)c1 | 14.7% | 
Cc1csc(Nc2nc(-c3ccc(Cl)cc3)c(C)s2)n1 | 19.2% | 
FC(F)(F)c1cc(Nc2nc(-c3ccc(Cl)cc3)cs2)cc(C(F)(F)F)c1 | inactive | 
CN(C)c1ccc(Nc2nc(C34CC5CC(CC(C5)C3)C4)cs2)cc1 | inactive | 
Cc1csc(Nc2nc(C34CC5CC(CC(C5)C3)C4)c(C)s2)n1 | 20.9% | 
COc1ccc(/C=C/C(=O)Nc2nccs2)cc1OC | 26.5% | 
Cc1sc(Nc2ccc(O)cc2)nc1-c1ccc(Cl)cc1 | inactive | 
COc1ccccc1Nc1nc(C23CC4CC(CC(C4)C2)C3)cs1 | 19% | 
COc1cc(Nc2nc(C34CC5CC(CC(C5)C3)C4)cs2)cc(OC)c1OC | 20.8% | 

More lines, main results first:

inhibition [2] | Structure (SMILES) | also measured
inactive | FC(F)(F)Oc1ccc(Nc2nc(-c3ccc(Cl)cc3)cs2)cc1 | 
inactive | OCc1ccc(Nc2nc(-c3ccc(Cl)cc3)cs2)cc1 | 
inactive | COc1ccc(Nc2nc(-c3ccc(Cl)cc3)cs2)cc1OC | 
inactive | Clc1ccc(-c2csc(Nc3ccc4c(c3)OCO4)n2)cc1 | 
inactive | Oc1ccccc1Nc1nc(-c2ccc(Cl)cc2)cs1 | 
inactive | COc1ccc(Nc2nc(-c3ccc(Cl)cc3)cs2)cc1 | 
inactive | FC(F)(F)c1ccc(Nc2nc(-c3ccc(Cl)cc3)cs2)cc1 | 
inactive | Clc1ccc(-c2csc(Nc3ccc4c(c3)OCCO4)n2)cc1 | 
31.7% | COc1ccc(/C=C/C(=O)Nc2nc(-c3ccc(Cl)cc3)cs2)cc1OC | 
inactive | CN(C)c1ccc(Nc2nc(-c3ccc(Cl)cc3)cs2)cc1 | 
inactive | CC(C)c1ccc(Nc2nc(-c3ccc(Cl)cc3)cs2)cc1 | 
inactive | CSc1ccc(Nc2nc(-c3ccc(Cl)cc3)cs2)cc1 | 
inactive | COc1cc(Nc2nc(-c3ccc(Cl)cc3)c(C)s2)cc(OC)c1OC | 
inactive | COc1ccccc1Nc1nc(-c2ccc(Cl)cc2)cs1 | 
inactive | COc1cc(Nc2nc(-c3ccc(Cl)cc3)cs2)cc(OC)c1OC | 
32% | COc1cc(/C=C/C(=O)Nc2nc(-c3ccc(Cl)cc3)cs2)cc(OC)c1OC | 
15.5% | Oc1ccc(Nc2nc(-c3ccc(Cl)cc3)cs2)cc1 | 
inactive | Oc1cccc(Nc2nc(-c3ccc(Cl)cc3)cs2)c1 | 
